Published values pooled from the literature.
Lines come from different studies, so protocols differ. In brackets after ≈: the same amount, converted by molar mass.

With `C#CCCCCCCCCC=CCC(O)CC(O)CO` (stereo not drawn) the IC50 was > 200 µg/mL (Mycobacterium intracellulare; microbial growth, resazurin; ATCC23068).
With `CCCCCCCCCC(=O)N[C@@H](Cc1c[nH]c2ccccc12)C(=O)N[C@H](CC(N)=O)C(=O)N[C@@H](CC(=O)O)C(=O)N[C@@H]1C(=O)NCC(=O)N[C@@H](CCCN)C(=O)N[C@@H](CC(=O)O)C(=O)N[C@H](C)C(=O)N[C@@H](CC(=O)O)C(=O)NCC(=O)N[C@H](CO)C(=O)N[C@@H]([C@H](C)CC(=O)O)C(=O)N[C@@H](CC(=O)c2ccccc2N)C(=O)O[C@@H]1C` the MIC was 2 µg/mL (≈ 1.23 µM) (Enterococcus faecium; microbial growth, broth dilution; 24 h).
For `CCCCCCCCCCCCCC(O)CC(O)CO` (stereo not drawn), the IC50 was > 200 µg/mL (Mycobacterium intracellulare; microbial growth, resazurin; ATCC23068).
With `CC(C)Oc1c(NC(=O)c2ccc(NC(=O)c3ccc(NC(=O)[C@H](CC(N)=O)NC(=O)c4ccc(NC(=O)c5ccc(C#N)cn5)cc4)cc3)c(OC(C)C)c2O)ccc(C(=O)O)c1O` the MIC was 0.5 µg/mL (≈ 0.564 µM) (Citrobacter freundii; microbial growth; DSM30039).
`NS(=O)(=O)c1ccc(N/N=C2\C(=O)Nc3ccc(Cl)cc32)cc1` gave an EC50 of 1.58 µM (Trypanosoma brucei; parasite growth).
With `CC(=O)Oc1ccc(-n2c(/C=C/c3ccc([N+](=O)[O-])cc3)nc3ccccc3c2=O)cc1` the MIC was 32 µg/mL (≈ 74.9 µM) (Enterococcus faecium; microbial growth, broth dilution; NCTC7171).
`COc1cc(/C=N/Nc2ncnc3c2cnn3C(C)C)ccc1O` gave an EC50 of 1 µM (Trypanosoma brucei; parasite growth).
`O=C(O)c1cn(C2CC2)c2cc(N3CCNCC3)c(F)cc2c1=O` gave an IC50 of 0.69 µM (Mycobacterium intracellulare; microbial growth; ATCC23068).
`CC(=O)NCc1cccc(-n2c(/C=C/c3ccc(C#N)cc3)nc3ccccc3c2=O)c1` gave an MIC of > 128 µg/mL (Enterococcus faecium; microbial growth, broth dilution; NCTC7171).
`C=CCCCCCCCCCCCC(O)CC(O)CO` (stereo not drawn) has an IC50 of > 200 µg/mL (Mycobacterium intracellulare; microbial growth, resazurin; ATCC23068).
For `Cl.Oc1cccc2c1[nH]c1c(C3=CC4(O)CC/C=C\CCCCN5CCC3C3(CC6/C=C\CCCCN6C43)C5)nccc12` (single isomer, unassigned; (+)), the IC50 was 0.22 µg/mL (Mycobacterium intracellulare; microbial growth, resazurin; ATCC23068).
`O=C(Nc1ccccc1-c1ccc(F)c(F)c1)c1nccnc1C(F)(F)F` gave an EC50 of 0.057 µg/mL (Alternaria brassicicola; microbial growth).
`CC(=O)Nc1ccc(-c2nc(-c3ccc(Oc4ccccc4)cc3)no2)cc1` gave an MIC of > 32 µg/mL (Enterococcus faecium; microbial growth, broth dilution; 24 h).
`CS(=O)(=O)NCc1cccc(-n2c(/C=C/c3ccc(C#N)cc3)nc3ccccc3c2=O)c1` gave an MIC of > 128 µg/mL (Enterococcus faecium; microbial growth, broth dilution; NCTC7171).
The MIC of `Oc1ccc(-c2nc(-c3ccc(Oc4ccccc4)cc3)no2)cc1` is reported as 2 µg/mL (≈ 6.05 µM) (Enterococcus faecium; microbial growth, broth dilution; 24 h).
With `COC(=O)Cc1ccc(/C=C/c2nc3ccccc3c(=O)n2-c2cccc(C(=O)O)c2)cc1` the MIC was > 128 µg/mL (Enterococcus faecium; microbial growth, broth dilution; NCTC7171).
`O=C(O)Cc1cccc(Oc2ccc(-c3noc(-c4ccc(O)cc4)n3)cc2)c1` gave an MIC of > 32 µg/mL (Enterococcus faecium; microbial growth, broth dilution; 24 h).
For `Cc1ccc2c(-c3ccnc(Nc4ccccc4)n3)c(-c3ccc(F)cc3)nn2n1`, the IC50 was 5.5 µM (Plasmodium berghei; parasite growth, luciferase; human; liver stage).
With `COC(=O)Nc1cccc(-n2c(/C=C/c3ccc(C#N)cc3)nc3ccccc3c2=O)c1` the MIC was > 128 µg/mL (Enterococcus faecium; microbial growth, broth dilution; NCTC7171).
With `COc1cc2c(cc1Nc1nc(Nc3cccc(F)c3C(N)=O)c3cc[nH]c3n1)N(C(=O)CN1CCN(C(C)C)CC1)CC2` the EC50 was 0.2 µM (Trypanosoma brucei; parasite growth).
`CC1=C(C(=O)Nc2cc3cn[nH]c3cc2F)C(c2ccc(C(F)(F)F)cc2)CC(=O)N1` (stereo not drawn) gave an IC50 of 4.7 µM (Plasmodium berghei; parasite growth, luciferase; human; liver stage).
With `CC(=O)OCC#Cc1ccc(/C=C/c2nc3ccccc3c(=O)n2-c2cccc(C(=O)O)c2)cc1` the MIC was > 128 µg/mL (Enterococcus faecium; microbial growth, broth dilution; NCTC7171).
The IC50 of `COC(=O)c1ccc2c(c1)C(=Cc1cc(Br)c(O)c(Br)c1)C(=O)N2` is reported as 6.7 µM (Plasmodium berghei; parasite growth, luciferase; human; liver stage).
With `Cl.NCCc1ccc(Oc2ccc(-c3noc(-c4ccc(O)cc4)n3)cc2)cc1` the MIC was 4 µg/mL (Enterococcus faecium; microbial growth, broth dilution; 24 h).
The MIC of `CC(=O)Nc1cccc(-n2c(/C=C/c3ccc(F)cc3)nc3ccccc3c2=O)c1` is reported as > 128 µg/mL (Enterococcus faecium; microbial growth, broth dilution; NCTC7171).
`COc1cc(C=NNc2ncnc3c2cnn3-c2ccccc2)ccc1O` gave an EC50 of 1.58 µM (Trypanosoma brucei; parasite growth).
`COc1ccc(-c2nn3ncccc3c2-c2ccnc(Nc3ccc4c(c3)OCCO4)n2)cc1` has an IC50 of 3.5 µM (Plasmodium berghei; parasite growth, luciferase; human; liver stage).
`C[N+](C)(C)CCc1ccc(Oc2ccc(-c3noc(-c4ccc(O)cc4)n3)cc2)cc1.[I-]` has an MIC of 8 µg/mL (Enterococcus faecium; microbial growth, broth dilution; 24 h).
`C[C@@H](Oc1cc(-n2cnc3ccc(OCC4CCN(C)CC4)cc32)sc1C(N)=O)c1ccccc1C(F)(F)F` has an EC50 of 0.0158 µM (Trypanosoma brucei; parasite growth).
With `O=c1c2cnccc2nc(/C=C/c2ccc(F)cc2)n1-c1cccc(O)c1` the MIC was > 128 µg/mL (Enterococcus faecium; microbial growth, broth dilution; NCTC7171).
For `CN(c1ccc(NC(=O)Nc2c(Cl)cccc2Cl)cc1)c1ccnc(Nc2cccc(CS(C)(=O)=O)c2)n1`, the EC50 was 7.94 µM (Trypanosoma brucei; parasite growth).
`C[C@@H]1[C@H](O)[C@@H](C)/C=C/C=C/C=C/C=C/C=C/C=C/C=C/[C@H](O[C@@H]2O[C@H](C)[C@@H](O)[C@H](N)[C@@H]2O)C[C@@H]2O[C@](O)(C[C@@H](O)C[C@@H](O)[C@H](O)CC[C@@H](O)C[C@@H](O)CC(=O)O[C@H]1C)C[C@H](O)[C@H]2C(=O)O` has an MFC of 1.35 µM (≈ 1.25 µg/mL) (Candida albicans; microbial killing; ATCC90028).
The EC50 of `CS(=O)(=O)CCNCc1nc(-c2ccc3ncnc(Nc4ccc(OCc5cccc(C(F)(F)F)c5)cc4)c3c2)cs1` is reported as 3.16 µM (Trypanosoma brucei; parasite growth).
The MIC of `CC(CN)c1ccc(Oc2ccc(-c3noc(-c4ccc(O)cc4)n3)cc2)cc1.Cl` (racemic) is reported as 4 µg/mL (Enterococcus faecium; microbial growth, broth dilution; 24 h).
For `CC(C)=Cc1cccc2c1C(=NNc1ccc(S(N)(=O)=O)cc1)C(=O)N2`, the EC50 was 0.0316 µM (Trypanosoma brucei; parasite growth).
With `C#CCCCCCCCCCCCC(O)CC(O)CO` (stereo not drawn) the IC50 was > 200 µg/mL (Mycobacterium intracellulare; microbial growth, resazurin; ATCC23068).
